The source of these data is ChEMBL document CHEMBL5154713, “Illuminating a Dark Kinase: Structure-Guided Design, Synthesis, and Evaluation of a Potent Nek1 Inhibitor and Its Effects on the Embryonic Zebrafish Pronephros” (J Med Chem, 2022).

Series [1] deals with Phosphatidylinositol 4,5-bisphosphate 3-kinase catalytic subunit beta isoform (Homo sapiens) (UniProt P42338). The series is described as follows: Inhibition of human full length recombinant PI3Kbeta assessed as residual activity using phosphatidylinositol 4,5-bisphosphate as substrate at 1 uM incubated for 40 mins in presence of ATP by HTRF assay relative to control. (TR-FRET usually uses a lanthanide donor and a delayed reading to cut background.)

The nature of series [2]: Toxicity in fluorescence-labelled Zebrafish pronephron assessed as increase in impaired renal clearance at 10 to 20 uM. On the set-up: species or system Danio rerio. As to conditions: in vivo, dose 10-20 µM. The method, boiled down:
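Wild-type embryos exposed from 6 hpf to E3/0.2% DMSO controls or 10 and 20 μM compound, in E3 with 75 μM PTU. At 48 h, 100 nM PT-Yellow for 20 min, washed, then returned to compound up to 96 h total. Anesthetized embryos imaged in agarose molds by widefield microscopy, 33 Z-slices. Tubule fluorescence and area quantified from summed deconvolved projections. n = 3–5.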

For series [3], the target named is Serine/threonine-protein kinase Nek3 (Homo sapiens) (UniProt P51956). The series is described as follows: Inhibition of recombinant full-length human NEK3 assessed as residual activity at 1 uM using myelin basic protein as substrate measured after 40 mins in presence of [gamma33P]ATP by radiometric scintillation counting method relative to control. A digest of the protocol: (§1)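 Commercial radiometric panel of 50 kinases. Each recombinant human kinase was tested at a single compound concentration of 1 μM. ATP was set within 15 μM of the apparent Km for ATP for each kinase. Residual activity is relative to control and is the mean of two independent experiments.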

For series [4], the target named is Serine-protein kinase ATM (Homo sapiens) (UniProt Q13315). The series is described as follows: Inhibition of human full length recombinant ATM assessed as residual activity at 1 uM using GST-cMyc-p53 as substrate incubated for 40 mins in presence of ATP by HTRF assay relative to control.
Series [5] addresses Eukaryotic elongation factor 2 kinase (Homo sapiens) (UniProt O00418). The experiment in a line: Inhibition of human eEF-2K (2 to end residues) assessed as residual activity at 1 uM using RKKFGESEKTKTKEFL as substrate incubated for 40 mins in presence of [gamma 33P]-ATP by radiometric scintillation counting assay relative to control. The method, boiled down: as §1
The target of series [6] is Phosphatidylinositol 4,5-bisphosphate 3-kinase catalytic subunit alpha isoform (Homo sapiens) (UniProt P42336). The series is described as follows: Inhibition of human full length recombinant PI3Kalpha assessed as residual activity at 1 uM using phosphatidylinositol 4,5-bisphosphate as substrate incubated for 40 mins in presence of ATP by HTRF assay relative to control.

Series [7] addresses RAC-alpha serine/threonine-protein kinase (Homo sapiens) (UniProt P31749). The experiment in a line: Inhibition of human full length Akt1 assessed as residual activity at 1 uM using GRPRTSSFAEGKK as substrate incubated for 40 mins in presence of [gamma 33P]-ATP based radiometric scintillation counting assay relative to control. A digest of the protocol:
as §1

The target of series [8] is T1, Serine/threonine-protein kinase Nek1 (Homo sapiens) (UniProt Q96PY6).
T1 sequence (whole entry): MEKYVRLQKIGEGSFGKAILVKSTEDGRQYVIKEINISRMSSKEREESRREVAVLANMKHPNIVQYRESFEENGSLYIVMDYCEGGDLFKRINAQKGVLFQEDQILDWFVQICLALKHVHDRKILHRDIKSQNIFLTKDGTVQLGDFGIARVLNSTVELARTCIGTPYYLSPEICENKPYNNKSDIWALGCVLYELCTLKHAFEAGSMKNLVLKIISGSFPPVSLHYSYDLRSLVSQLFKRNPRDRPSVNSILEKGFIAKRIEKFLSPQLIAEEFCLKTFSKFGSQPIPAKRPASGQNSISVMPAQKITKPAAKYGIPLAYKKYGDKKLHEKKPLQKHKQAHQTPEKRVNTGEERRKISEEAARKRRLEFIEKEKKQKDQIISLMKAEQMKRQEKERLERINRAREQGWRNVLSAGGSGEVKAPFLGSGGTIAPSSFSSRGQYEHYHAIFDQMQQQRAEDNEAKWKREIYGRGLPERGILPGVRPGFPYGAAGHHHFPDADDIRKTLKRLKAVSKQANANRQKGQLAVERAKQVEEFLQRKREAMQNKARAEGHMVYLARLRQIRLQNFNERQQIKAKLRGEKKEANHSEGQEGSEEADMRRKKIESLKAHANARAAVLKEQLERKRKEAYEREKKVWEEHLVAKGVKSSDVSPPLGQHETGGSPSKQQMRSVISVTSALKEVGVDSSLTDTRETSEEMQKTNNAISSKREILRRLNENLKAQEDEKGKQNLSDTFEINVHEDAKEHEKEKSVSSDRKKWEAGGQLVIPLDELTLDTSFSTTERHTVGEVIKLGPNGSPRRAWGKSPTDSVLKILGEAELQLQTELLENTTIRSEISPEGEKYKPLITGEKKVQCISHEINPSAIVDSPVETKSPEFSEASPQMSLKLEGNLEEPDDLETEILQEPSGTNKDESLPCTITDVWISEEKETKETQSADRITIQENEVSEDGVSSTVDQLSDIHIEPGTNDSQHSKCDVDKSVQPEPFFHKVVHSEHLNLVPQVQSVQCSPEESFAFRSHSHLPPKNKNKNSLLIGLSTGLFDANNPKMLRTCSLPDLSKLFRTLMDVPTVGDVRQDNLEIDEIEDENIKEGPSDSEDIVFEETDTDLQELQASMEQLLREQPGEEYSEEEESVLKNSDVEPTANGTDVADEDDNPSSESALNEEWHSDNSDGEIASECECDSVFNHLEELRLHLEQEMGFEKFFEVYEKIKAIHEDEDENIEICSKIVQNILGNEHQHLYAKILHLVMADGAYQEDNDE
The series is described as follows: Inhibition of human recombinant NEK1 (1 to 505 residues) assessed as residual activity at 1 uM using RLGRDKYKTLRQIRQ as substrate incubated for 40 mins in presence of [gamma-33P]-ATP by radiometric scintillation counting assay relative to control. A digest of the protocol:
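Eurofins KinaseProfiler radiometric panel, compound at 1 μM, ATP at 10 μM or within 15 μM of apparent Km. For Nek1 (1−505): 8 mM MOPS pH 7.0, 0.2 mM EDTA, 250 μM peptide, 10 mM Mg acetate, [γ-33P]-ATP, 40 min at room temperature. Stopped with 0.5% phosphoric acid, filtermat spotting, scintillation counting. Mean of two independent experiments.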

The target of series [9] is Mitogen-activated protein kinase 14 (Homo sapiens) (UniProt Q16539). The experiment in a line: Inhibition of recombinant human full length SAPK2a assessed as residual activity at 1 uM using myelin basic protein as substrate measured after 40 mins in presence of [gamma33P]ATP by scintillation counting method relative to control. The method, boiled down: as §1
Series [10] deals with Serine/threonine-protein kinase PLK3 (Homo sapiens) (UniProt Q9H4B4). The experiment in a line: Inhibition of recombinant human Plk3 (19 to 301 residues) assessed as residual activity at 1 uM using casein as substrate measured after 40 mins in presence of [gamma33P]ATP by radiometric scintillation counting method relative to control. The method, boiled down:
as §1

Some results are limits rather than exact numbers.

Chain of Serine-protein kinase ATM (Homo sapiens) (Q13315 whole entry): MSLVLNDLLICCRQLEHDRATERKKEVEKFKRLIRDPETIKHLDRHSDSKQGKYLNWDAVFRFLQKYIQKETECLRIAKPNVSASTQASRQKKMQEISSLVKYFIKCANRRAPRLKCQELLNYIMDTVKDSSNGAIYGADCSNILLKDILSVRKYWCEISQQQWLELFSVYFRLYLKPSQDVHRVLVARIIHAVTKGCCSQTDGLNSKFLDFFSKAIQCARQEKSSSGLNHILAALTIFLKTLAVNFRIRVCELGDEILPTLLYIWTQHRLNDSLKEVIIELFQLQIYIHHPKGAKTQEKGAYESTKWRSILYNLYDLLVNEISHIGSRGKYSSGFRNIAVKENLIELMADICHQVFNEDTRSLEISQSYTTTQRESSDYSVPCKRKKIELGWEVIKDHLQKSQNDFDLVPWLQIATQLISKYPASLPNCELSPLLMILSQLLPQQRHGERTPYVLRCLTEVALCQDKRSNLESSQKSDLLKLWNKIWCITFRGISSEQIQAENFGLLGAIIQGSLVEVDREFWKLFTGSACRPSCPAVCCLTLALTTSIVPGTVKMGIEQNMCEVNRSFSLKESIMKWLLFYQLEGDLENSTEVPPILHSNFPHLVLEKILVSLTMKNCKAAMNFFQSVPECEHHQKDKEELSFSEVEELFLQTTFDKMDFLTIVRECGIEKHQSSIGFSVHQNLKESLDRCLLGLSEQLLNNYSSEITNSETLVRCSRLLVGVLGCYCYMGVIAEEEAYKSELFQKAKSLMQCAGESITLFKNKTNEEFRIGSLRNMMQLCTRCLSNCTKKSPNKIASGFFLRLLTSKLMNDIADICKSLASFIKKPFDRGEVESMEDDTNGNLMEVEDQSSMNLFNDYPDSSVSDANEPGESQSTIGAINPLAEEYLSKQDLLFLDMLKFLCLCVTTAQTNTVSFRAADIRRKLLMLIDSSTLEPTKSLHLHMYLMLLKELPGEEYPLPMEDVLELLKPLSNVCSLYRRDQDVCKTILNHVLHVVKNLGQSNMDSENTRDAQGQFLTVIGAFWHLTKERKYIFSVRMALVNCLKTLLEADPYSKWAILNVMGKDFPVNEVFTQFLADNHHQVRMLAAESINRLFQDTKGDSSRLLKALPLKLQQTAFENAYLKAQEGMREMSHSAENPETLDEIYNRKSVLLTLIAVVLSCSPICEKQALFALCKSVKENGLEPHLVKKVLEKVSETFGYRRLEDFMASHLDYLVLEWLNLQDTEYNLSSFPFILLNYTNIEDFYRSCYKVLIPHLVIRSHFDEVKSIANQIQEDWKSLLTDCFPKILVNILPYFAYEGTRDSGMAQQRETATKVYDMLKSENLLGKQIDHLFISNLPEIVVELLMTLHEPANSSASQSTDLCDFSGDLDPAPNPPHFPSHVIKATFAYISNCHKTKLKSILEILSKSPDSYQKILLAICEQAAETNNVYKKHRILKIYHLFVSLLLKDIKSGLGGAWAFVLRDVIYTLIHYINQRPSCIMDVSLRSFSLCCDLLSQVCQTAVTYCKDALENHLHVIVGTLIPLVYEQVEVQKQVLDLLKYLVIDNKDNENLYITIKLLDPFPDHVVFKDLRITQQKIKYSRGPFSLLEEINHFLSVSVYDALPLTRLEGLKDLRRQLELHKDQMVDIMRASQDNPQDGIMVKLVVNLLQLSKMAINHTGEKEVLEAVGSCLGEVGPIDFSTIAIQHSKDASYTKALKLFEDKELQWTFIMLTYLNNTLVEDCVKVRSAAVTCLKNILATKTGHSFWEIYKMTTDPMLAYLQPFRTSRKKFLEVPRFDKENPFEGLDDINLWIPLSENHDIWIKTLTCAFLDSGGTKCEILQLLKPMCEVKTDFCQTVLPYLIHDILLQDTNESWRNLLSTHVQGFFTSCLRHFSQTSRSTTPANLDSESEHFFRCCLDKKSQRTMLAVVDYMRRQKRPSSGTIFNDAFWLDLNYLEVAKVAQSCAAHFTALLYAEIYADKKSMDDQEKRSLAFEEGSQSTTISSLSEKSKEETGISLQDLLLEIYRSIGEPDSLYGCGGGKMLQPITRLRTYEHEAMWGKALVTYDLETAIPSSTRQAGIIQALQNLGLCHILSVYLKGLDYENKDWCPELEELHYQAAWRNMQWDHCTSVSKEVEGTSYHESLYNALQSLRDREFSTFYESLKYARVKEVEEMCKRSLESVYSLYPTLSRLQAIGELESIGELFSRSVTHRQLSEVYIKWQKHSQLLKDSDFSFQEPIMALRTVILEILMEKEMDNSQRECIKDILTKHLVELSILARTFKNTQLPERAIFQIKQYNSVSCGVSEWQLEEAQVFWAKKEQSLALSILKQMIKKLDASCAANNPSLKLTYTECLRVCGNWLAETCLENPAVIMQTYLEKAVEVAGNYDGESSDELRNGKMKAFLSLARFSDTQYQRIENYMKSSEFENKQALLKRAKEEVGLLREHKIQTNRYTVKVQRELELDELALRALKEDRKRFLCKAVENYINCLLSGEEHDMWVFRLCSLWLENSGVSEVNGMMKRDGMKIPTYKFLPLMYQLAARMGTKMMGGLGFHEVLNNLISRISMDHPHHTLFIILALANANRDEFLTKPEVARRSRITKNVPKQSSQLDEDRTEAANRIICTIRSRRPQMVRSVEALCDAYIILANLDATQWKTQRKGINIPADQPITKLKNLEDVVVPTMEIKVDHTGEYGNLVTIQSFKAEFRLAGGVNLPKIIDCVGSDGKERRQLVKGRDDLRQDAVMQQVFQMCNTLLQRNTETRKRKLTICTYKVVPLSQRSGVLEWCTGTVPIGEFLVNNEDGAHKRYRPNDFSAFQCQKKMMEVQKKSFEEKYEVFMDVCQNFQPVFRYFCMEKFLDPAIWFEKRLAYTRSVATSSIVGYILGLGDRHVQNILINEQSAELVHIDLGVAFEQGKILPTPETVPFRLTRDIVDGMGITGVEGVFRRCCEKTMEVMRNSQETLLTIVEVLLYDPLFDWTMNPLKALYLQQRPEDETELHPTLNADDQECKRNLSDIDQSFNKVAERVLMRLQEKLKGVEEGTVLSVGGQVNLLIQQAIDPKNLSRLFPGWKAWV
Chain of Mitogen-activated protein kinase 14 (Homo sapiens) (Q16539 whole entry, the tested form may be a part): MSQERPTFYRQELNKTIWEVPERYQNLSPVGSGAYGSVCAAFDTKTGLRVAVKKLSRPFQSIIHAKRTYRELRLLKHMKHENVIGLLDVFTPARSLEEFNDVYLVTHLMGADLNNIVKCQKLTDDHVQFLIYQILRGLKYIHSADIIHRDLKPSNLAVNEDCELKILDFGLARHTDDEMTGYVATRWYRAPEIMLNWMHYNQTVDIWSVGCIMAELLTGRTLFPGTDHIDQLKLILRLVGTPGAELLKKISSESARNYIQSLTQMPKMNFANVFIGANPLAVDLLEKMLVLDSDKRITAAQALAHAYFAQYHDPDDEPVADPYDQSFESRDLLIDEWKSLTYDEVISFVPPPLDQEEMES
Chain of Serine/threonine-protein kinase Nek3 (Homo sapiens) (P51956 whole entry): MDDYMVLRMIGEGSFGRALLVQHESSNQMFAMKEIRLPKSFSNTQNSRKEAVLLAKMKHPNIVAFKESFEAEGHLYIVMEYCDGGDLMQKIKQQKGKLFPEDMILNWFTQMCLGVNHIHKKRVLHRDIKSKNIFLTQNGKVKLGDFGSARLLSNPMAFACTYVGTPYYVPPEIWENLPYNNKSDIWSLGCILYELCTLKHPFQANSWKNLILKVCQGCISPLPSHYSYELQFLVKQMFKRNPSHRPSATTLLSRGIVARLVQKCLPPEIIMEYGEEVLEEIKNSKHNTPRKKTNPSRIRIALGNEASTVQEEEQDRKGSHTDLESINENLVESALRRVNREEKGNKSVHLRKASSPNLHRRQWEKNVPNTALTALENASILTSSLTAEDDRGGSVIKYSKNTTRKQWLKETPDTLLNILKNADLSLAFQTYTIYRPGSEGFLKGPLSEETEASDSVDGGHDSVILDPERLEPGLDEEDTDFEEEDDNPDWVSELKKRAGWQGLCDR
Chain of RAC-alpha serine/threonine-protein kinase (Homo sapiens) (P31749 whole entry): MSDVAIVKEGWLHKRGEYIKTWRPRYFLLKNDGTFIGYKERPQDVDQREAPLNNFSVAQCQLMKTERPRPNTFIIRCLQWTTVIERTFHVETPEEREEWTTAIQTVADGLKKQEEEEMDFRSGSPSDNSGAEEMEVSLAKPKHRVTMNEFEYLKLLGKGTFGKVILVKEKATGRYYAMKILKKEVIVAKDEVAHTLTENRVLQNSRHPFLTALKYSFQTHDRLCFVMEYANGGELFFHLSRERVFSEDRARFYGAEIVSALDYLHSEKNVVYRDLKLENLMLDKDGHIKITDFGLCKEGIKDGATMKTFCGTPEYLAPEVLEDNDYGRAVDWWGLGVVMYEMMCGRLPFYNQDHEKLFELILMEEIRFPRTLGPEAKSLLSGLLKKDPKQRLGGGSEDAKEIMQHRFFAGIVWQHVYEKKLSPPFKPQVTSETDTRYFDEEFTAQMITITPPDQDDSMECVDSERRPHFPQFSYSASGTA
Chain of Serine/threonine-protein kinase PLK3 (Homo sapiens) (Q9H4B4 whole entry, looked up, the tested form may be a part): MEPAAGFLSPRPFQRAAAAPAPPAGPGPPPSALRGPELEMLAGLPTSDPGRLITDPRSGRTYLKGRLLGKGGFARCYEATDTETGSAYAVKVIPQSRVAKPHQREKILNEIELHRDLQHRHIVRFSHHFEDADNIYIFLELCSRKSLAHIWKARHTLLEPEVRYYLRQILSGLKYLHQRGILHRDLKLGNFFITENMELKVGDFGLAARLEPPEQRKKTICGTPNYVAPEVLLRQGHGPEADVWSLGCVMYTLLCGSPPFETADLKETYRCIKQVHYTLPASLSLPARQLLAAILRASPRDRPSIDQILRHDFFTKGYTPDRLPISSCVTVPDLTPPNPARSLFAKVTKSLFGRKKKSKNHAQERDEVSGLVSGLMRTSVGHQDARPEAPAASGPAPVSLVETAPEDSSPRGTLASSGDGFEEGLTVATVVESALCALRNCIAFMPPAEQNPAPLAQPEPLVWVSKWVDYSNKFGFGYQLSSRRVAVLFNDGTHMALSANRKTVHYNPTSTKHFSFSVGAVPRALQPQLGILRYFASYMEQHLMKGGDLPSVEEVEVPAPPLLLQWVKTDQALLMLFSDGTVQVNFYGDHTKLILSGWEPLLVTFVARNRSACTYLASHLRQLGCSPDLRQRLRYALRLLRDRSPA

On to `O=S(=O)(N[C@@H](CO)Cc1c[nH]c2ccccc12)c1ccc(-c2ccnc3[nH]ccc23)cc1`, for which the Activity in [1] is over 75%; in [2], “Toxic”; in series [3] it was over 75%; in series [4], over 75%; in [5], over 75%; in [6], over 75%. The Activity in [7] is over 75%; in series [8], 4%; in series [9], over 75%; in [10], over 75%.
